Assay [1] has as its system S. pombe strains (pxl1 wild type and pxl1 mutants). The experiment in a line: Serial dilution growth assay in the presence of LatA. The class given is cell-based. Conditions: low-dose LatA (0.20 μM), 32°C. The method, boiled down: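 Strains were grown in liquid YE at 25°C. Three 10-fold serial dilutions starting at 4 × 10^6 cells/ml were spotted on YE agar containing 0.20 µM LatA or DMSO. Plates were incubated at 32°C for 2–5 d, then colonies were imaged by scanner.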

Assay [2] concerns the target Pxl1 PxxP^6 peptide (residues 177–188), biotin-labeled (S. pombe).

For the molecule `C/C1=C/C(=O)O[C@@H]2C[C@@H](CC[C@H](C)/C=C\C=C\CC1)O[C@@](O)([C@@H]1CSC(=O)N1)C2` [LatA, latrunculin A], the “sensitivity of pxl1 mutants to LatA” value in assay [1] is recorded as “no evidence of sensitivity”.

B1: GST-Cdc15C1 (residues 600–end) (domain or fragment)
chain: MRRRQSTSVDDEAPVSLSKTSSSTRLNGLGYHSRNTSIASDIDGVPKKSTLGAPPAAHTSAQMQRMSNSFASQTKQVFGEQRTENSARESLRHSRSNMSRSPSPMLSRRSSTLRPSFERSASSLSVRQSDVVSPAPSTRARGQSVSGQQRPSSSMSLYGEYNKSQPQLSMQRSVSPNPLGPNRRSSSVLQSQKSTSSNTSNRNNGGYSGSRPSSEMGHRYGSMSGRSMRQVSQRSTSRARSPEPTNRNSVQSKNVDPRATFTAEGEPILGYVIALYDYQAQIPEEISFQKGDTLMVLRTQEDGWWDGEIINVPNSKRGLFPSNFVQTV
For orientation: Kd means the concentration at which binding is half-saturated. A high value points to weaker binding. In assay [2], B1 returned a Kd of 1900 nM.

Source of the values: article PMC9250355 (Molecular Biology of the Cell, 2022).
